Assay [1] concerns Rattus norvegicus. Nature of the assay: The antiulcer activity against stress-induced ulcer in rats by 30 mg/kg peroral administration. The following applies: route oral. The assay is classed as functional. Summed up:
(§1)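 Rats, 190-210 g, fasted 17 h with water allowed. Compound given orally 10 min before stress, 0.5 mL/100 g. Restrained in stress cage and immersed in 23 ± 1 °C water for 7 h without food or water. CO2 kill, stomach opened along greater curvature, total glandular ulcer length (mm) measured. % inhibition = (control − treated)/control × 100. Student's t test.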

In assay [2] the test system is Rattus norvegicus. Nature of the assay: Inhibition of stress-induced ulcer formation in rats by 10 mg/kg p.o. administration. Format: functional. The following applies: for inhibition in vivo at 10 mg/kg: Rattus norvegicus; for Inhibition: 10 mg/kg. Summed up: as §1
Assay [3] has as its target T1, Muscarinic acetylcholine receptor (Rattus norvegicus) (UniProt P08482+P08483+P08485+P08911+P10980). The assay can be described thus: Percentage inhibition for Muscarinic acetylcholine receptor at concentration 10 e-6M. The assay is classed as protein assay. Summed up:
(§2)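 Rat striatum homogenized in 10 vol distilled water, diluted to 200 vol of wet tissue weight with 50 mM Na-K phosphate buffer pH 7.4 (1 mL ≈ 5 mg wet tissue). [3H]quinuclidinyl benzilate (final 1.26 nM) plus drug in 10% ethanol, 37 °C for 60 min. Nonspecific binding defined with dexetimide (final 1 μM). Rapid GF/B filtration, three ice-cold buffer rinses, liquid scintillation counting.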

The target of assay [4] is Muscarinic acetylcholine receptor. Nature of the assay: Binding affinity was measured for Muscarinic acetylcholine receptor. The assay is classed as protein assay. Summed up:
as §2

Assay [5] concerns the target T1, Muscarinic acetylcholine receptor (Rattus norvegicus). Nature of the assay: Percentage inhibition for Muscarinic acetylcholine receptor at concentration 10 e-5M. Summed up:
as §2

For assay [6] the target is unchanged. The assay can be described thus: Percentage inhibition […] concentration 10 e-5M. The assay is classed as protein assay.

SMILES strings stand for the structures. Values joined by “and” are separate entries in the source; they are usually repeats but may differ in a detail not shown here. Equal entries are not always repeated. Some results are limits rather than exact numbers.

The inhibition in vivo is the share of the control response that was lost under treatment. The low end stands for little suppression, the high end for strong suppression. The compound `c1ccc2c(c1)OCc1ncccc1C2NC1CN2CCC1CC2` (stereo not given) yielded an inhibition in vivo at 30 mg/kg in the assay on Rattus norvegicus [1] of 36%. In the assay with Rattus norvegicus [2] (po), `CCN(CC)CCCNC1c2ccccc2OCc2ncccc21` (stereo not given) displayed an inhibition in vivo at 10 mg/kg of 34%. Moreover, the inhibition in vivo at 30 mg/kg in the assay on Rattus norvegicus [1] turned out to be 55%.

One may read the inhibition as the relative decrease from the control value, in per cent. The low end stands for a response near the control, the high end for a response far below the control. Compound `CC1CCCC(C)N1CCNC1c2ccccc2OCc2ncccc21` (stereo not given) came in with an inhibition in vivo at 30 mg/kg with Rattus norvegicus [1] below 64%. The inhibition in assay [3] worked out at 3%.

In general, Ki refers to a dissociation constant, usually derived from enzyme kinetics or from competition with a known ligand. Regarding `CCN(CC)CCNC1c2ccccc2OCc2ncccc21` (single isomer, unassigned; (+)), in the assay with Rattus norvegicus [2] (po), the inhibition in vivo at 10 mg/kg is below 63%. Moreover, in assay [4], the Ki amounted to 3000 nM. Consider `CCN(CC)CCNC1c2cc(C)ccc2OCc2ncccc21` (stereo not given), for which, in the assay on Rattus norvegicus [1], testing at 30 mg/kg gave an inhibition in vivo of 40%. With `CCN(CC)CC(C)NC1c2ccccc2OCc2ncccc21` (stereo not given), the inhibition in vivo at 30 mg/kg in the assay on Rattus norvegicus [1] is 62%. Take `CN1CCN(CC(=O)NC2c3ccccc3OCc3ncccc32)CC1` (stereo not given): in the assay with Rattus norvegicus [2] (po), at 10 mg/kg the inhibition in vivo was 31%. Further, the inhibition in vivo at 30 mg/kg in the assay on Rattus norvegicus [1] is below 56%. In addition, the inhibition in assay [3] was determined as 3%. Compound `c1ccc2c(c1)OCc1ncccc1C2NCCN1CCCCC1` (stereo not given) yielded an inhibition in vivo at 30 mg/kg in the assay on Rattus norvegicus [1] of 52%. Regarding `CN/C(=N\CCSCc1nc[nH]c1C)NC#N` [CIMETIDINE], at 10 mg/kg the inhibition in vivo with Rattus norvegicus [2] (route oral) was 33%. Further, the inhibition in vivo at 30 mg/kg in the assay on Rattus norvegicus [1] is below 39%. For the compound `CCN1CCCC(NC2c3ccccc3OCc3ncccc32)C1` (stereo not given), the inhibition in vivo at 30 mg/kg in the assay on Rattus norvegicus [1] came to 67%. The compound `CCN(CC)CCNC1c2ccccc2Oc2ncccc21` (stereo not given) returned an inhibition in vivo at 10 mg/kg in the assay on Rattus norvegicus [2] (po) of 18%. This compound also had an inhibition in vivo at 30 mg/kg with Rattus norvegicus [1] below 60%. For the compound `CCN(CC)CCN(CC)C1c2ccccc2OCc2ncccc21` (stereo not given), the inhibition in assay [5] is 15%. Besides, the inhibition in vivo at 30 mg/kg in the assay on Rattus norvegicus [1] came out at 33%. `c1cncc(NC2c3ccccc3OCc3ncccc32)c1` (stereo not given) gave an inhibition in vivo at 30 mg/kg with Rattus norvegicus [1] of 15%. `CCN(CC)CC(=O)NC1c2ccccc2OCc2ncccc21` (stereo not given) yielded an inhibition in vivo at 10 mg/kg in the assay with Rattus norvegicus [2] (po) of 10%. In the assay on Rattus norvegicus [1], this compound returned an inhibition in vivo at 30 mg/kg of 16%. In the assay on Rattus norvegicus [1], `CCN(CC)CCNC1c2ccccc2SCc2ncccc21` (stereo not given) returned an inhibition in vivo at 30 mg/kg of 19%.

With `CCN(CC)CCNC1c2cc(Cl)ccc2OCc2ncccc21` (stereo not given), the inhibition in vivo at 30 mg/kg with Rattus norvegicus [1] was found to be 30%.

In the assay on Rattus norvegicus [2] (po), `CCN(CC)CCNC1c2cc(F)ccc2OCc2ncccc21` (stereo not given) returned an inhibition in vivo at 10 mg/kg below 53%. In the assay with Rattus norvegicus [1], this compound yielded an inhibition in vivo at 30 mg/kg below 87%. `NCCNC1c2ccccc2OCc2ncccc21` (stereo not given) yielded an inhibition in vivo at 30 mg/kg in the assay with Rattus norvegicus [1] of 19%. For `O=C(Cn1ccnc1)NC1c2ccccc2OCc2ncccc21` (stereo not given), testing at 10 mg/kg in the assay on Rattus norvegicus [2] (po) gave an inhibition in vivo of 6%. The same compound showed an inhibition in vivo at 30 mg/kg in the assay with Rattus norvegicus [1] of 12%. `CN(C)CCNC1c2ccccc2OCc2ncccc21` (stereo not given): the inhibition in vivo at 10 mg/kg with Rattus norvegicus [2] (po) turned out to be 24%. Further, 30 mg/kg produced 85% inhibition in vivo in the assay on Rattus norvegicus [1]. The like results for `CC1CCC(C)N1CCNC1c2ccccc2OCc2ncccc21` (stereo not given) were, in that order, 67% and 94%. For orientation: Inhibition means the share of the control response that was lost under treatment. High values mean a strong effect, low ones a weak effect. The compound `CCN(CC)CCNC1c2ccccc2OCc2ncccc21` (single isomer, unassigned) [listing 1 of 2 here] showed an Inhibition in the assay on Rattus norvegicus [2] (route oral) below 55%. This compound also yielded an inhibition constant (Ki) in assay [4] of 1100 nM.

For the compound `CN1CCN(C2c3ccccc3OCc3ncccc32)CC1` (stereo not given), in the assay with Rattus norvegicus [2] (route oral), at 10 mg/kg the inhibition in vivo was 28%. The compound also yielded an inhibition in vivo at 30 mg/kg with Rattus norvegicus [1] of 76%. As for `CCN(CC)CCNC1c2cccnc2COc2c(C)cccc21` (stereo not given), the inhibition in vivo at 10 mg/kg in the assay on Rattus norvegicus [2] (po) is below 36%. For the same compound, in the assay with Rattus norvegicus [1], the inhibition in vivo at 30 mg/kg is below 48%.

On to `CCN(CC)CCNC1c2ccccc2OCc2ncccc21` (stereo in doubt; 11), for which the Inhibition with Rattus norvegicus [2] (route oral) is 65% and 57%. In addition, the inhibition in vivo at 30 mg/kg with Rattus norvegicus [1] was found to be 85%. Further, the inhibition constant Ki in assay [4] was 1600 nM.

In the case of `CC(C)N(CC(=O)NC1c2ccccc2OCc2ncccc21)C(C)C` (stereo not given), in assay [6], the inhibition was 12%. In addition, the inhibition in vivo at 10 mg/kg with Rattus norvegicus [2] (po) was determined as 17%. For the same compound, in the assay with Rattus norvegicus [1], the inhibition in vivo at 30 mg/kg is below 45%. Compound `CC(C)N(CCNC1c2ccccc2OCc2ncccc21)C(C)C` (stereo not given) came in with an inhibition in vivo at 10 mg/kg in the assay on Rattus norvegicus [2] (po) of 61%. The inhibition in vivo at 30 mg/kg in the assay on Rattus norvegicus [1] is 88%.

For the compound `c1ccc2c(c1)OCc1ncccc1C2NCCN1CCOCC1` (stereo not given), the inhibition in vivo at 10 mg/kg in the assay with Rattus norvegicus [2] (po) worked out at 7%. The same compound displayed an inhibition in vivo at 30 mg/kg in the assay with Rattus norvegicus [1] of 73%. `Cc1ccc2c(c1)C(N1CCN(C)CC1)c1cccnc1CO2` (stereo not given) displayed an inhibition in vivo at 30 mg/kg with Rattus norvegicus [1] of 7%.

Turning to `CC1CC[C@H](C)N1CCNC1c2ccccc2OCc2ncccc21` (stereo not given in full), testing at 10 mg/kg with Rattus norvegicus [2] (po) gave an inhibition in vivo of 64%. This compound showed an inhibition in vivo at 30 mg/kg with Rattus norvegicus [1] of 69%.

In the assay with Rattus norvegicus [1], `CCN(CC)CCN(C(C)=O)C1c2ccccc2OCc2ncccc21` (stereo not given) returned an inhibition in vivo at 30 mg/kg of 0%. As to `CCN(CC)CCNC1c2ccccc2OCc2ncccc21` (single isomer, unassigned) [listing 2 of 2 here], in assay [5], the inhibition amounted to 38%. Take `c1ccc2c(c1)OCc1ncccc1C2NCCN1CCCC1` (stereo not given): in the assay on Rattus norvegicus [2] (po), the inhibition in vivo at 10 mg/kg was found to be 68%. For the same compound, the inhibition in vivo at 30 mg/kg with Rattus norvegicus [1] turned out to be 72%. Regarding `CCNCCNC1c2ccccc2OCc2ncccc21` (stereo not given), in the assay on Rattus norvegicus [1], the inhibition in vivo at 30 mg/kg is below 55%. Take `CN1CCN(CC(=O)N2c3ccccc3C(=O)Nc3cccnc32)CC1` [PIRENZEPINE]: in the assay on Rattus norvegicus [2] (po), the inhibition in vivo at 10 mg/kg is below 67%. Also, the inhibition in vivo at 30 mg/kg with Rattus norvegicus [1] was below 86%.

The record behind these values is ChEMBL document CHEMBL1124081, “Synthesis and antiulcer activity of 5,11-dihydro[1]benzoxepino[3,4-b]pyridines” (J Med Chem, 1988).
